Screens (PubChem)
Kir21 block = inhibitors of mouse Kir2.1 inward-rectifier potassium channel | Inward rectifier potassium channel 2 (Mus musculus), P35561 | HEK293-Kir2.1, FluxOR thallium flux fluorescence; active compounds read low | B-score at 10 µM | hit rate 0.85% among 310,000;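 active = fluorescence ratio B-score at or below minus 3 SD of library scores, with starting-brightness B-score within 2 SD, cut at about -4.2 in these data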;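 note: channel flux triggered by added potassium and thallium sulfate stimulus; B-score of peak minus minimum fluorescence over baseline after thallium stimulus; more negative B-score means stronger Kir2.1 block with less thallium influx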
TRPC4 block = inhibitors of mouse TRPC4 channel, primary screen, Fluo4 calcium, HEK293 TRPC4beta/mu-opioid cells. AID 2247, 2010. hit rate 0.39% among 300,000. B-score at 10 µM. DAMGO-evoked Fluo4 calcium flux; active compounds read low;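 active = B-score over 3 SD under the library average, no early fluorescence shift, positive overall ratio signal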
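Assay system: TRPC4beta/mu-opioid receptor HEK293 cell line; compound dosing: single concentration per test compound; detection: Fluo4 Ca2+ flux fluorescence; evaluation: per-well B score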
TRPC4 PAM = positive allosteric modulators of TRPC4, primary screen, cell-based, mouse TRPC4beta, HEK293 mu-opioid, Fluo-4 calcium | Short transient receptor potential channel 4 (Mus musculus), Q9QUQ5 | DAMGO EC20, Fluo-4 Ca2+ flux; active compounds read high | B-score at 10 µM | hit rate 0.42% among 310,000 | AID 2227, 2009;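 active = B-score of calcium response area above 5 SD of library B-scores, with initial fluorescence ratio within 5 SD of library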;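 note: B-score of integrated fluorescence ratio over time as area under calcium response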
TRPC4 act = activators of mouse TRPC4 channel, primary screen, Fluo4 calcium, HEK293 TRPC4beta/mu-opioid cells; Fluo4 calcium fluorescence; active compounds read high; B-score at 10 µM; hit rate 0.49% among 310,000;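 active = B-score above 5 SD of library B-scores, and initial fluorescence ratio not above library mean plus 5 SD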;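 note: positive B-score marks a calcium rise read as TRPC4 activation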
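Technique: kinetic Fluo4 calcium fluorescence; Test system: TRPC4beta and mu-opioid receptor HEK293 stable cells; Measure: B-scored integrated calcium fluorescence ratio; Benchmarks: low control buffer alone, high control maximal DAMGO; Schedule: 45 min room-temperature Fluo4 loading, 110 s read.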
TRPC6 inh = mouse TRPC6 channel inhibitors, primary screen, cell-based, HEK293, membrane potential dye; Short transient receptor potential channel 6 (Mus musculus), Q61143; ACh-evoked depolarization; active compounds read low; B-score at 10 µM; hit rate 1.1% among 310,000; AID 2553, 2010;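 active = B-score under library mean minus 3 SD, initial fluorescence not abnormally high, positive integrated signal ratio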;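 note: B-score derived from integrated fluorescence ratio over the kinetic read; more negative B-score means stronger inhibition of depolarization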
Target sequence (Q61143 whole entry, looked up): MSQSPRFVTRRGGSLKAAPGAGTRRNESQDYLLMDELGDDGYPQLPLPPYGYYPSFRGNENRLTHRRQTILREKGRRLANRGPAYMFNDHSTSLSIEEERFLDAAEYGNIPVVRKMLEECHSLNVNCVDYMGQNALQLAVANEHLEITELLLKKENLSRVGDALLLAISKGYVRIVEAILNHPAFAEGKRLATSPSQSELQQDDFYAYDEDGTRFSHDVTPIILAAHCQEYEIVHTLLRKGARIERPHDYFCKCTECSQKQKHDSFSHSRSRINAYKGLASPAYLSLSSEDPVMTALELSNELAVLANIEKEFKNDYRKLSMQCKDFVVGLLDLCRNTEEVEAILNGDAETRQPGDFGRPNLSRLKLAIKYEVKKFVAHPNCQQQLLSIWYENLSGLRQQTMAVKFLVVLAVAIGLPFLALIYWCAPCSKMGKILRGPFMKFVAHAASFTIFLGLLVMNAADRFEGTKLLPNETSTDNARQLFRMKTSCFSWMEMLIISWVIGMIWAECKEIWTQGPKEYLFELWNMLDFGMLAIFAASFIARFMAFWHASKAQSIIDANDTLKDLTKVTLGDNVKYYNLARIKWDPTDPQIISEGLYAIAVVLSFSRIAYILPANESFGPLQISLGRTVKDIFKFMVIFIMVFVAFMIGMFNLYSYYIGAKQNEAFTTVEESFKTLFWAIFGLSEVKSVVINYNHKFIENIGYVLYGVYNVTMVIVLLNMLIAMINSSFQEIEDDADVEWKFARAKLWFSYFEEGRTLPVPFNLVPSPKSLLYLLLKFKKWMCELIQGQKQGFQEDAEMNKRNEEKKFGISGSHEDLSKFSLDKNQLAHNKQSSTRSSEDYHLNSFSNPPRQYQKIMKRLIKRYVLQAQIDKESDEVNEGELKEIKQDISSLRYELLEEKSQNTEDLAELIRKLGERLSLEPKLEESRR
TRPC6 act = mouse TRPC6 channel activators, primary screen, cell-based, HEK293, membrane potential dye; Short transient receptor potential channel 6 (Mus musculus), Q61143; HEK293-TRPC6 membrane potential dye fluorescence; active compounds read high; B-score at 10 µM; hit rate 0.13% among 310,000; AID 2550, 2010;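 active = B-score of the integrated fluorescence ratio above library mean plus 3 SD, and starting fluorescence ratio within library mean plus 5 SD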;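 note: higher score means more depolarization so channel activation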
HEK293 TRPC6 ctr = parental HEK293 membrane potential modulation, confirmation, counter-screen for TRPC6 modulator project, cell-based. shares compounds with TRPC6 inh. hit rate 51% among 2,400. membrane potential signal change, % at 10 µM. AID 488924, 2010. membrane potential dye fluorescence;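 active = membrane potential signal moves up or down beyond 5 SD from buffer-only wells, on both duplicate plates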
HEK293 MPD ctr 2 = parental HEK293 nonspecific activity of TRPC6 modulators, second screen. hit rate 14% among 2,400. AID 488926. shares compounds with TRPC6 inh. membrane potential dye fluorescence; after compound, maximal acetylcholine stimulation. inhibition, % at 10 µM;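 active = membrane potential signal drops by more than 5 SD from the mean control signal, in both duplicate plates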;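 note: plate controls were acetylcholine ECmax control wells for no effect and buffer only wells for full effect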
TRPC4/MOR mod = TRPC4 modulation by TRPC6 hit compounds, confirmation, selectivity assay for TRPC6 modulator project, cell-based, HEK293 TRPC4/mu-opioid, membrane potential dye, mouse. shares compounds with TRPC6 inh. membrane potential fluorescence. percent change from control (negative = decrease, positive = increase), % at 10 µM. hit rate 69% among 2,400;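 active = membrane potential signal moved up or down beyond 5 SD of buffer control wells, in both duplicate plates, actives on both sides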;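 note: plate controls were assay buffer wells for no effect and DAMGO maximal-effect wells for full effect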
TRPC4/MOR inh 2 = mouse TRPC4 off-target activity of TRPC6 modulators, second screen; shares compounds with TRPC6 inh; HEK293 TRPC4/mu-opioid, membrane potential dye fluorescence; stimulated with maximal-effect DAMGO; inhibition, % at 10 µM; hit rate 55% among 2,400; AID 488928;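 active = drop in membrane potential signal beyond 5 SD of the control wells in both duplicate plates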;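 note: TRPC4 counter screen for TRPC6 hits run under conditions tuned for TRPC6 not TRPC4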
TRPC6 inh conf = mouse TRPC6 channel inhibitors, confirmation, HEK293 cells, membrane potential dye, duplicate; shares compounds with TRPC6 inh; ACh-evoked depolarization; inhibition, % at 10 µM; hit rate 43% among 3,300;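 active = fluorescence ratio falls more than 5 SD below the full-stimulation control mean, in both duplicate runs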;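 note: integrated fluorescence ratio of peak minus minimum over baseline after agonist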
TRPC6 act confirm = mouse TRPC6 channel activators, confirmation, HEK293 cells, membrane potential dye, duplicate | activation, % at 10 µM | shares compounds with TRPC6 inh | hit rate 11% among 2,800 | HEK293-TRPC6 membrane potential dye fluorescence, FDSS | AID 488961, 2010;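 active = ratio signal rise beyond 5 SD above unstimulated control wells' mean, seen in both duplicate runs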;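 note: plate controls were buffer EC0 wells for no effect and acetylcholine ECmax response for full effect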
* marks the source's active call; other numbers are inactive results; i = inactive; x = no result given. Compounds with a hit are over-represented: about 2.9% of the library has one in this group of screens.

SMILES	Kir21 block	TRPC4 block	TRPC4 PAM	TRPC4 act	TRPC6 inh	TRPC6 act	HEK293 TRPC6 ctr	HEK293 MPD ctr 2	TRPC4/MOR mod	TRPC4/MOR inh 2	TRPC6 inh conf	others
Cc1ccc(S(=O)(=O)NNc2ccccc2)cc1	-1.3	i	i	i	i	i	x	x	x	x	x
CCN1CCCC(OC(=O)c2cc(-c3ccccc3Cl)nc3ccccc23)C1 (stereo unspecified)	-3.7	i	22*	i	-5.5*	i	134%*	i	24%*	45%*	i
CC(CNC(=O)C(C)(C)C)NC(=O)C(C)(C)C (stereo unspecified)	1.2	i	i	i	i	i	x	x	x	x	x
Cc1ccc(CNC(=O)Nc2ccccc2)c(C)c1	-0.4	i	i	i	i	i	x	x	x	x	x
CCOC(=O)Nc1ccc2c(c1)N(C(=O)CCN1CCN(C)CC1)c1ccccc1S2	0.51	i	i	i	i	i	x	x	x	x	x
O=S(=O)(Nc1cccc(-c2ccc3nncn3n2)c1)c1ccc(Cl)s1	-0.12	i	i	i	i	i	x	x	x	x	x
CC(C)(C)NC(=O)Cn1nnc(-c2ccccc2NC(=O)c2cnccn2)n1	-0.7	i	i	i	-7.1*	13*	i	i	20%*	i	i	TRPC6 act confirm=72%*
CC(=O)/C(=N/Nc1ccccc1[N+](=O)[O-])N1CCCc2ccccc21	-0.7	i	i	i	-6.6*	i	i	i	i	49%*	i	TRPC6 act confirm=i
COc1cccc(CN2CCC(C(=O)Nc3ccc(-c4cccc(C)c4)cc3)CC2)c1O	-0.19	i	i	i	i	i	x	x	x	x	x
CC(C)NC(=O)C(=O)NCCC1CCCCN1S(=O)(=O)c1cccs1 (stereo unspecified)	-0.4	i	i	i	i	i	x	x	x	x	x
CCOC(=O)C1(Cc2cccc(OC)c2)CCN(Cc2ccccc2)CC1	-3.2	i	i	i	i	i	x	x	x	x	x
COC(=O)c1ccc(N/C=C/C(=O)c2ccccc2)cc1	2.3	i	i	i	i	i	x	x	x	x	x
CCOC(=O)C1(C)/C(=N/Nc2ccccc2Cl)C(=O)C(=O)N1c1ccccc1 (stereo unspecified)	0.04	i	i	i	-5.1*	i	-76%*	i	-21%*	48%*	i	TRPC6 act confirm=i
CC(C)n1c(SCc2cc(=O)[nH]c3ccccc23)nc2c1c(=O)n(C)c(=O)n2C	-0.44	i	i	i	i	i	x	x	x	x	x
